Experimental data from ChEMBL document CHEMBL1799968, “Dimethyl-diphenyl-propanamide derivatives as nonsteroidal dissociated glucocorticoid receptor agonists” (J Med Chem, 2010).

Assays:
Glucocorticoid receptor [1] = target: T1, Glucocorticoid receptor (Homo sapiens, UniProt P04150); test: Displacement of GS-red from GRapha by fluorescence polarization assay
T1 sequence (P04150 whole entry): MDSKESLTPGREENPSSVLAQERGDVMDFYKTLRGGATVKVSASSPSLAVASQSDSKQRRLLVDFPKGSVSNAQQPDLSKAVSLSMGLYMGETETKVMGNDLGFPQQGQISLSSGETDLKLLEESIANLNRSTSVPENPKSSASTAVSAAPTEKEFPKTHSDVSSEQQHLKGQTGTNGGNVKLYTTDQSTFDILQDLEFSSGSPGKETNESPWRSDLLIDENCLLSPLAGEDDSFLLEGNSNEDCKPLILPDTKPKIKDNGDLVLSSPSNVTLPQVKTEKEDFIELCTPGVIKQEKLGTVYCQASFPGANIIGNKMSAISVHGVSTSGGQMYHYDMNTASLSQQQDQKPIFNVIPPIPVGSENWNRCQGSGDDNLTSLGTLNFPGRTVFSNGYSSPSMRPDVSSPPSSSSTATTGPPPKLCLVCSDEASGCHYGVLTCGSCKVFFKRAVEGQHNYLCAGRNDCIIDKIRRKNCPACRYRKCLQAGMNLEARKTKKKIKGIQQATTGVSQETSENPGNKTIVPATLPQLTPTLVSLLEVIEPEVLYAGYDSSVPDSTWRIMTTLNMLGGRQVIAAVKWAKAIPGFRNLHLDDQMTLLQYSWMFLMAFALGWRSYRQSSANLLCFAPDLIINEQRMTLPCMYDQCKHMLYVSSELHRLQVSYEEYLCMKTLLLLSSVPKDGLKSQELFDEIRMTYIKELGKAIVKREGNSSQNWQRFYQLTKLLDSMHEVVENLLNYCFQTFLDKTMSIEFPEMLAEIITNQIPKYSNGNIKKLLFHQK

Glucocorticoid receptor [2] = target: T1, Glucocorticoid receptor; test: Transrepression activity of glucocorticoid receptor in human A549 cells expressing AP-1 assessed as inhibition of PMA-induced AP-1 activity by luciferase reporter gene assay; assay type: cell-based
[3] = target: T2, Glucocorticoid receptor (Homo sapiens) (UniProt P04150); test: Transrepression activity of glucocorticoid receptor in human A549 cells expressing AP-1 assessed as inhibition of PMA-induced AP-1 activity by luciferase reporter gene assay relative to Dexamethasone; assay type: cell-based
T2 sequence (whole entry): T1 sequence (P04150 whole entry)
In short: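 Human A549 lung epithelial cells stably transfected with a 5×AP-1 response element luciferase reporter. AP-1 was induced with PMA (15 ng/mL), and inhibition was read as decreased luciferase.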

Glucocorticoid receptor [4] = target: T1, Glucocorticoid receptor; test: Transactivation activity of glucocorticoid receptor ligand binding domain expressed in human NP-1 Hela cells co-expressing GAL4 DNA binding domain by luciferase reporter gene assay; assay type: cell-based
Glucocorticoid receptor [5] = target: T1, Glucocorticoid receptor; test: Transrepression activity of glucocorticoid receptor in human A549 cells assessed as inhibition of IL1beta-stimulated NFkappaB-dependent E-selectin transcription by luciferase reporter gene assay; assay type: cell-based
[6] = target: T2, Glucocorticoid receptor (Homo sapiens); test: Transrepression activity of glucocorticoid receptor in human A549 cells assessed as inhibition of IL1beta-stimulated NFkappaB-dependent E-selectin transcription by luciferase reporter gene assay relative to Dexamethasone; assay type: cell-based
Glucocorticoid receptor [7] = target: T1, Glucocorticoid receptor; test: Transactivation activity at glucocorticoid receptor in human 13D3/Huh7 cells assessed as induction of tyrosine aminotransferase activity after 24 hrs; assay type: cell-based, Huh-7
[8] = target: T2, Glucocorticoid receptor (Homo sapiens); test: Transactivation activity of glucocorticoid receptor ligand binding domain expressed in human NP-1 Hela cells co-expressing GAL4 DNA binding domain by luciferase reporter gene assay relative to Dexamethasone; assay type: cell-based
In short: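 HeLa NP-1 cells stably carrying a GAL4 DBD–human GR LBD chimera with a GAL4 luciferase reporter. Agonist activity was read as increased luciferase activity.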

[9] = target: T2, Glucocorticoid receptor (Homo sapiens); test: Transactivation activity at glucocorticoid receptor in human 13D3/Huh7 cells assessed as induction of tyrosine aminotransferase activity after 24 hrs relative to Dexamethasone; assay type: cell-based; details: Huh-7
In short: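 Human 13D3/Huh7 hepatoma cells, 20 K/well, were incubated overnight at 37 °C/5% CO2. They were then treated overnight with compounds in assay medium containing 20 μM forskolin. The reaction was stopped with KOH and A340 read. Results are % activation, with EC50 derived.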

Progesterone receptor = target: T3, Progesterone receptor (Homo sapiens, UniProt P06401); test: Binding affinity to progesterone receptor by fluorescence polarization assay
T3 sequence (P06401 whole entry): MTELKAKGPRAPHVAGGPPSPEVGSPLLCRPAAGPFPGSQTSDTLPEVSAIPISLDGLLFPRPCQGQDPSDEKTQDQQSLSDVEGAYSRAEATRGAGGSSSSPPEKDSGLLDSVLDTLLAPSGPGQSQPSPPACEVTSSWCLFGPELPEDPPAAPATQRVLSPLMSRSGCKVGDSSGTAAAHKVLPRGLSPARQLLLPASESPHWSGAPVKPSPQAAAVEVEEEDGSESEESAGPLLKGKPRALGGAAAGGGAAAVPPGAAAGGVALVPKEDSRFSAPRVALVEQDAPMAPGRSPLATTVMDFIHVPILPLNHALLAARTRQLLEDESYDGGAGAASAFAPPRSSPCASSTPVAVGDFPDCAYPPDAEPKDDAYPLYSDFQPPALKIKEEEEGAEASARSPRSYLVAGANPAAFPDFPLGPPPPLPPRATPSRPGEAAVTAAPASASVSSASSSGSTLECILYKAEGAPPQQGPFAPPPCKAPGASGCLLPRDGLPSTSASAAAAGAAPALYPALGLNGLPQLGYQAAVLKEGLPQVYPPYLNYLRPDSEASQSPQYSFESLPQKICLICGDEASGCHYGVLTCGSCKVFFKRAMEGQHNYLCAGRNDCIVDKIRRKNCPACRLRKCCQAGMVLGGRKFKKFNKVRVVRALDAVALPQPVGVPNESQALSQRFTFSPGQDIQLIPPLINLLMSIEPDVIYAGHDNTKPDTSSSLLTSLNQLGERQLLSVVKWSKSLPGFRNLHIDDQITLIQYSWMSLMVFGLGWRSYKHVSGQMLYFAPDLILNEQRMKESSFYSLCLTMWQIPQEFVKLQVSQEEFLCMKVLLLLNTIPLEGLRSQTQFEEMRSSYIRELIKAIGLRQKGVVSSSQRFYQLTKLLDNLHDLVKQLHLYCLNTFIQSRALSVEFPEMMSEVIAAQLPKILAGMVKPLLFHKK
In short: (§1)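 Fluorescence polarization competition of test compound against a fluorescently labelled ligand for binding to full-length receptor or its ligand-binding domain.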

Androgen receptor = target: T4, Androgen receptor (Homo sapiens, UniProt P10275); test: Binding affinity to androgen receptor by fluorescence polarization assay; in short: as §1
T4 sequence (P10275 whole entry): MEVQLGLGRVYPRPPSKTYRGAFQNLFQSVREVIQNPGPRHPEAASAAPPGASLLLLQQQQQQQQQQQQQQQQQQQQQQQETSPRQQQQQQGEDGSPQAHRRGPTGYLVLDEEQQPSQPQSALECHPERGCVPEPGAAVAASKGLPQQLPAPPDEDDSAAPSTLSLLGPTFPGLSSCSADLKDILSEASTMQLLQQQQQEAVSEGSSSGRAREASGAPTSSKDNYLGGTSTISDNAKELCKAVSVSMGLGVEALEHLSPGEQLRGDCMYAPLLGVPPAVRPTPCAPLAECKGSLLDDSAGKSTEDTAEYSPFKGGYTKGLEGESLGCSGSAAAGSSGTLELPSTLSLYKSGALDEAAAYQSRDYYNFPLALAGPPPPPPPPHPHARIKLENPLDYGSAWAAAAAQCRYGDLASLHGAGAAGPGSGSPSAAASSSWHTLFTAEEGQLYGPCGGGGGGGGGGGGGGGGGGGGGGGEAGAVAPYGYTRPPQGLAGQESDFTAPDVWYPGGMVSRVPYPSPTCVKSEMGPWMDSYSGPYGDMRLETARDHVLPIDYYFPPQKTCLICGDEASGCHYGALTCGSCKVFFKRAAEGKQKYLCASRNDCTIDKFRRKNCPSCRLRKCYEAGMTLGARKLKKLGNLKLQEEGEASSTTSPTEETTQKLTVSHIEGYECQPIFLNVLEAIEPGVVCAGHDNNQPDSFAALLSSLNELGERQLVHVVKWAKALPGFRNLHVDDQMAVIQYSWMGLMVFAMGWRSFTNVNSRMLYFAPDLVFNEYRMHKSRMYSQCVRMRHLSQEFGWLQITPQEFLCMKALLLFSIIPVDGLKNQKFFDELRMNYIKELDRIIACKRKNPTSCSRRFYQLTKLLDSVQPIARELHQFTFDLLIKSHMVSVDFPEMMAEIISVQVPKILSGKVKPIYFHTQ

Row | SMILES | Ki (Glucocorticoid receptor [1]) [nM] | EC50 (Glucocorticoid receptor [2]) [nM] | Efficacy [3] [%] | EC50 (Glucocorticoid receptor [4]) [nM] | EC50 (Glucocorticoid receptor [5]) [nM] | Efficacy [6] [%] | EC50 (Glucocorticoid receptor [7]) [nM] | Efficacy [8] [%] | Efficacy [9] [%] | Ki (Progesterone receptor) [nM] | Ki (Androgen receptor) [nM]
1 | CC(C)(C(=O)Nc1nccs1)[C@H](c1ccccc1)c1ccc(O)c(F)c1 | 4.6 | > 10000 | 16 | > 10000 | > 5000 | 12 | > 5000 | – | – | – | –
2 | CC(C)(C(=O)Nc1nncs1)[C@@H](c1ccccc1)c1ccc(O)c(Br)c1 | 0.4 | 12.7 | 87 | 67.2 | 6.2 | 75 | 46.5 | 54 | 57 | – | –
3 | Cc1cc([C@H](c2ccccc2)C(C)(C)C(=O)Nc2nncs2)ccc1O | – | – | – | – | – | – | – | – | – | 140 | > 4000
4 | CC(C)(C(=O)Nc1nccs1)C(c1ccccc1)c1ccc(O)cc1 (racemic) | 2.5 | 61.4 | 63 | 863 | 125 | 50 | 2580 | 14 | 20 | – | –
5 | CC(C)(C(=O)Nc1nccs1)[C@H](c1ccccc1)c1ccc(O)cc1 | – | > 10000 | – | > 10000 | – | – | > 10000 | – | – | – | –
6 | CC(=O)c1cc([C@H](c2ccccc2)C(C)(C)C(=O)Nc2nccs2)ccc1O | 7.3 | > 10000 | – | > 10000 | > 5000 | 16 | 2320 | – | – | – | –
7 | CC(C)(C(=O)Nc1nncs1)C1c2ccccc2Oc2ccccc21 | 6 | > 5000 | – | > 10000 | > 5000 | – | – | – | – | – | –
8 | CC(C)(C(=O)Nc1nncs1)[C@@H]1c2ccccc2Oc2cc(O)ccc21 | 58.7 | > 5000 | – | > 10000 | > 5000 | – | – | – | – | – | –
9 | CC(C)(C(=O)Nc1nccs1)C(c1ccccc1)c1ccc(O)c(F)c1 (racemic) | 0.6 | 51.1 | 77 | 216 | 37.7 | 63 | 197 | 39 | 41 | – | –
10 | CC(C)(C(=O)Nc1nccs1)[C@@H](c1ccccc1)c1ccc(O)c(C#N)c1 | 0.9 | 506 | 74 | > 10000 | 206 | 48 | > 5000 | – | 16 | 144 | > 3000
